Results from different studies.
Protocols differ between the studies behind these lines.
Observed: microbial growth

| Structure (SMILES) | organism | test | system | conditions | MIC |
| --- | --- | --- | --- | --- | --- |
| CC1(C)S[C@@H]2[C@H](NC(=O)[C@H](N)c3ccc(O)cc3)C(=O)N2[C@H]1C(=O)O | Acinetobacter baumannii | broth dilution | ATCCBAA1605 |  | > 64 µg/mL |
| CNC(C)C1CCC(N)C(OC2C(N)CC(N)C(OC3OCC(C)(O)C(NC)C3O)C2O)O1 (stereo not shown) | Proteus mirabilis | broth dilution |  |  | 2 µg/mL |
| O=C1O[C@H]2[C@@H]3OC(=O)c4cc(O)c(O)c(O)c4-c4c(O)c(O)c5oc(=O)c6c(c(O)c(O)c7oc(=O)c4c5c76)-c4c(cc(O)c(O)c4O)C(=O)OC[C@H]3OC(O)[C@@H]2OC(=O)c2cc(O)c(O)c(O)c2-c2c1cc(O)c(O)c2O (mixture of isomers) | Streptococcus gordonii | broth dilution |  | 24 h | 100 µg/mL |
| CC[C@H]1OC(=O)[C@H](C)[C@@H](O[C@H]2C[C@@](C)(OC)[C@@H](O)[C@H](C)O2)[C@H](C)[C@@H](O[C@@H]2O[C@H](C)C[C@H](N(C)C)[C@H]2O)[C@](C)(O)C[C@@H](C)CN(C)[C@H](C)[C@@H](O)[C@]1(C)O | Acinetobacter baumannii | broth dilution | ATCCBAA1605 |  | 16 µg/mL |
| CCCCCCCCCCCC[N+](C)(C)Cc1ccccc1 | Acinetobacter baumannii |  | ATCC17978 |  | 63 µM |
| CC1(C)S[C@@H]2[C@H](NC(=O)[C@H](N)c3ccccc3)C(=O)N2[C@H]1C(=O)O | Acinetobacter baumannii | broth dilution | ATCC19606 |  | > 64 µg/mL |
| O=c1oc2c(O)c(O)cc3c(=O)oc4c(O)c(O)cc1c4c23 | Streptococcus gordonii | broth dilution |  | 24 h | 100 µg/mL |
| CCCCCCC#Cc1cncc(-c2nnc(SCc3cc(C(F)(F)F)cc(C(F)(F)F)c3)n2CCCN)c1 | Acinetobacter baumannii | broth dilution | ATCC17978 |  | 32 µg/mL |
| C[C@@H]1O[C@@H](OC[C@H]2O[C@@H](Oc3c(-c4ccc(O)c(O)c4)oc4cc(O)cc(O)c4c3=O)[C@H](O)[C@@H](O)[C@@H]2O)[C@H](O)[C@H](O)[C@H]1O | Streptococcus gordonii | broth dilution |  | 24 h | 200 µg/mL |
| CCCCCCC#Cc1cncc(-c2nnc(SCc3ccc([N+](=O)[O-])cc3)n2CCCN)c1 | Acinetobacter baumannii | broth dilution | ATCC17978 |  | 64 µg/mL |
